Reference: publication PMC8717358 (Journal of the American Chemical Society, 2021)
Positions count from the first letter of the chain named. One block for each molecule: values may come before it.

What was measured:
Med25 AcID [1] = molecular target: T1, Med25 AcID (Homo sapiens, UniProt Q71SY5); test: Mass spectrometry; assay type: binding; conditions: mass spectrometry
T1 sequence (Q71SY5 389-543 limits assumed): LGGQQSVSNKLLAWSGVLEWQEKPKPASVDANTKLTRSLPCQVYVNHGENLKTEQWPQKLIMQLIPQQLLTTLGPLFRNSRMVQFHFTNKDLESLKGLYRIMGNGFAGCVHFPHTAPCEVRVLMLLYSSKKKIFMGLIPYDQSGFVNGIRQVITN

[2] = molecular target: T2, Med25 AcID fl-VP16(465–490) (Homo sapiens, UniProt Q71SY5); assay type: binding
T2 sequence (Q71SY5 389-543 limits assumed): T1 sequence (Q71SY5 389-543 limits assumed)

Med25 ETV5 complex [3] = molecular target: T3, Med25 ETV5 complex (Homo sapiens, UniProt Q71SY5); test: Co-immunoprecipitation of ETV5 with Med25 in HeLa cells; assay type: cell-based; conditions: 25 μM NA
T3 sequence (Q71SY5 1-747): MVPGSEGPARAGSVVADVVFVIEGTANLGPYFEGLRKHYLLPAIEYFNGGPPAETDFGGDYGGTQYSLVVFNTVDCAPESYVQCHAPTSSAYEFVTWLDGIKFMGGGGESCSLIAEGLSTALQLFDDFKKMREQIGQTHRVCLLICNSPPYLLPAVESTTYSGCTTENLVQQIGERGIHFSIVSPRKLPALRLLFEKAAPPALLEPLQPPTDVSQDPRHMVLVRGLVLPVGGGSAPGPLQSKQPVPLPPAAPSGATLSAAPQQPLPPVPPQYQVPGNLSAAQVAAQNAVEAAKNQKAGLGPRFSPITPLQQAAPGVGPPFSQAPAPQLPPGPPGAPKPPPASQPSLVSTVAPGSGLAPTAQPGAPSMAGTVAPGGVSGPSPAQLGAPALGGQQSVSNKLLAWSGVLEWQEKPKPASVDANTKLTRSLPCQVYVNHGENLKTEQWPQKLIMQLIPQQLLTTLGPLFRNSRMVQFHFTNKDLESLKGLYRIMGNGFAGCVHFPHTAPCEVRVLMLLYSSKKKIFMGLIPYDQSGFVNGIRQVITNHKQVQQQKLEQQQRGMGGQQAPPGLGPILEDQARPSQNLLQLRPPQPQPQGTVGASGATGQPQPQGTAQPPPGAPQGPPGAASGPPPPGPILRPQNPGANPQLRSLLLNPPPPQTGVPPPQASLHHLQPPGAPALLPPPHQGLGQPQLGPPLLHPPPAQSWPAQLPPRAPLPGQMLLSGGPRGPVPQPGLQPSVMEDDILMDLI

Med25 ATF6α = molecular target: T4, Med25 ATF6α (Homo sapiens, UniProt Q71SY5); test: Fluorescence polarization inhibition of Med25 ATF6α interaction; conditions: H2 binding surface
T4 sequence (Q71SY5 389-543 limits assumed): T1 sequence (Q71SY5 389-543 limits assumed)

IBiD ACTR = IBiD ACTR (Homo sapiens, UniProt Q92793); assay type: binding
full-length Med25 = molecular target: T5, full-length Med25 (Homo sapiens, UniProt Q71SY5); test: Cellular thermal shift assay in HeLa cell nuclear extracts; assay type: cell-based; conditions: 25 μM NA
T5 sequence (Q71SY5 1-747): T3 sequence (Q71SY5 1-747)
In short: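 HeLa cell nuclear extracts were dosed with 25 μM test compound or an equivalent amount of DMSO vehicle. Samples were then heated across a range of temperatures to assess thermal stabilization of Med25.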

Med25 AcID [4] = molecular target: T6, Med25 AcID (Homo sapiens, UniProt Q71SY5, K520R); test: Mass spectrometry; assay type: binding; conditions: Med25 K520R mutant
T6 sequence (Q71SY5 394-543 K520R): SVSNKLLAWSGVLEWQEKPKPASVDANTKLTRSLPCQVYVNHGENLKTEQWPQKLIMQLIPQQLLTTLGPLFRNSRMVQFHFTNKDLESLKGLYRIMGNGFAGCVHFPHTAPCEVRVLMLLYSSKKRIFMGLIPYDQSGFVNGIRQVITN

Med25 AcID [5] = molecular target: T7, Med25 AcID (Homo sapiens, UniProt Q71SY5, K519R); test: Mass spectrometry; assay type: binding; conditions: Med25 K519R mutant
T7 sequence (Q71SY5 394-543 K519R): T6 sequence (Q71SY5 394-543 K520R) with K126R, R127K

Med25 ETV5 complex [6] = molecular target: T3, Med25 ETV5 complex; test: Co-immunoprecipitation of ETV5 with Med25 in VARI068 cells; assay type: cell-based
In short: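 Cells were treated with test compound. ETV5 was co-immunoprecipitated with Med25 and detected by Western blot.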

MDA-MB-231 cells = test: Isobologram synergy with lapatinib, cell viability assay; assay type: cell-based; conditions: fixed dose ratios, 2 days, MTT
Med25 AcID ETV5 = molecular target: T8, Med25 AcID ETV5 (Homo sapiens, UniProt Q71SY5); test: Fluorescence polarization inhibition of Med25 AcID ETV5 interaction; conditions: H1 binding surface
T8 sequence (Q71SY5 389-543 limits assumed): T1 sequence (Q71SY5 389-543 limits assumed)

MMP2 transcript = test: qPCR analysis of MMP2 transcript levels in VARI068 cells; assay type: cell-based; conditions: normalized to RPL19
In short: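 Test compound- or vehicle-treated cells were assayed by qPCR for MMP2 transcript, normalized to reference gene RPL19. Runs were technical triplicates in biological duplicate and averaged.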

covalent adduct formation with Med25 AcID (Med25 AcID [1]): efficiently labels Med25 AcID
impact on binding of activators to Med25 AcID [2]: does not impact binding of activators
SMILES: O=Cc1ccccc1O [salicylaldehyde]

IC50 [2]: > 250 µM
SMILES: COc1cc(C)c2c(c1C=O)Oc1c(c(C)c(O)c3c1C(O)OC3=O)OC2=O (centres unmarked) [Stictic acid]

inhibition of Med25 PPI with ATF6α (Med25 ATF6α): inhibits
IC50 (IBiD ACTR): > 250 µM
thermal stabilization of endogenous Med25 (full-length Med25): stabilizes endogenous Med25 protein
reduction in mass abundance of the NA covalent adduct (Med25 AcID [4]): 22%
reduction in mass abundance of the +1 covalent adduct (Med25 AcID [5]): 53%
formation of Med25 ETV5 complex (Med25 ETV5 complex [6]): blocks the Med25 ETV5 complex
time at which significant inhibition was observed ([2]; time-course experiment): 5 min
inhibition of Med25 PPI with ETV5 (Med25 AcID ETV5): inhibits
SMILES: Cc1cc(O)c(C=O)c2c1C(=O)Oc1c(C)c(O)c3c(c1O2)C(O)OC3=O (centres unmarked) [NA, norstictic acid]
formation of Med25 ETV5 complex (Med25 ETV5 complex [3]): blocks the formation of the Med25 ETV5 complex
covalent adduct formation with Med25 AcID (Med25 AcID [1]): concentration-dependent covalent adduct(s)
synergy with lapatinib (MDA-MB-231 cells): strong synergy was observed
MMP2 transcript levels relative to vehicle (MMP2 transcript): substantial downregulation of MMP2

IC50 [2]: 3.9 ± 0.3 µM
SMILES: COc1cc(C(=O)O)c2c(c1C)OC(=O)c1c(C)cc(O)c(C=O)c1O2 [PA, psoromic acid]

SMILES: COc1cc(C)c(C(=O)Oc2cc(C)c(C(=O)O)c(O)c2C)c(O)c1C=O [baeomycesic acid]
covalent adduct formation with Med25 AcID (Med25 AcID [1]): covalent adducts with Med25 were observed
